Blank lines part the entries; values can stand above or below the molecule they belong to.
Experiments:
[1] = target: T1, Polyunsaturated fatty acid 5-lipoxygenase (Rattus norvegicus, UniProt P12527); assay: In vitro inhibition of 5-lipoxygenase from RBL-1 cells; assay type: cell-based
T1 sequence (P12527 whole entry): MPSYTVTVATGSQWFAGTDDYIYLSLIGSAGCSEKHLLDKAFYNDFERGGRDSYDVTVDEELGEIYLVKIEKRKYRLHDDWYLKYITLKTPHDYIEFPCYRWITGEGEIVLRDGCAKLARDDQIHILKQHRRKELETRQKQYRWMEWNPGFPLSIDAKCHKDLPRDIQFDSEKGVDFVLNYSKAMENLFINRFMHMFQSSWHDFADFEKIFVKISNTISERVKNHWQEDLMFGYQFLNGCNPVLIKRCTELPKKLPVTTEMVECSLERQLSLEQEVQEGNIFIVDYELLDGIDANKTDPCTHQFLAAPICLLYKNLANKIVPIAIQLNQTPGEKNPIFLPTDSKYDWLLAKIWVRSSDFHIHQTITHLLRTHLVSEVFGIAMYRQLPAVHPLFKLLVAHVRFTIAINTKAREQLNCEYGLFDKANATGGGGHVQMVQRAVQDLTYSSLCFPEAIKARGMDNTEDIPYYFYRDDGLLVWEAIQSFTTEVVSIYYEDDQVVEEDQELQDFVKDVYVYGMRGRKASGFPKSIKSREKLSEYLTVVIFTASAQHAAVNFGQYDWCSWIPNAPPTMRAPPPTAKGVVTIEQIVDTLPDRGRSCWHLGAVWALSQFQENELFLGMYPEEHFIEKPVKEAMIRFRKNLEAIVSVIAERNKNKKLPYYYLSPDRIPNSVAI
Outline: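 Enzyme source is the 20000g supernatant of RBL-1 cells, assayed for 5-lipoxygenase inhibition. IC50 is reported in µM with a range in parentheses.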

Rattus norvegicus = assay: Plasma concentration 1 hr after oral administration of a dose of 200 uM/kg; assay type: functional, organism-based
Outline: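 Rats are dosed orally at 200 µmol/kg, and plasma drug concentration is measured 1 h later. Values are the average ± range of two determinations, and the stated detection limit is 2.0 µM.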

[2] = In vivo inhibition of biosynthesis of leukotriene in rat peritoneal anaphylaxis model at 200 uMKg; assay type: functional
Outline: (§1)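 Rats receive a single oral dose of 200 µmol/kg, and in vivo activity is measured 1 h after dosing in the peritoneal anaphylaxis model. The result is given as % inhibition of leukotriene biosynthesis or flagged as not significant.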

[3] = In vivo Inhibition of biosynthesis of leukotriene in rat peritoneal anaphylaxis model; assay type: functional
Outline: (§2)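 Test compounds are given orally to rats in the peritoneal anaphylaxis model, and leukotriene biosynthesis is measured in vivo. ED50 is expressed in µmol/kg, with the range in parentheses and the mg/kg equivalent.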

[4] = In vivo inhibition of biosynthesis of leukotriene in rat peritoneal anaphylaxis model; assay type: functional; outline: as §2
[5] = In vivo inhibition of biosynthesis of leukotriene in rat peritoneal anaphylaxis model at 200 uM/Kg; assay type: functional; outline: as §1
[6] = In vivo inhibition of biosynthesis of leukotriene in rat peritoneal anaphylaxis model at 200 mg/Kg; assay type: functional
[7] = In vivo inhibition of biosynthesis of leukotriene in rat peritoneal anaphylaxis model at 200 umol/kg; assay type: functional; outline: as §1
[8] = In vivo inhibition of biosynthesis of leukotriene in rat peritoneal anaphylaxis model; non significant at 200 umol/kg; assay type: functional; outline: as §1
[9] = Rattus norvegicus, read-out: ED50

SMILES: CCCCOc1ccc(CC(C)N(O)C(C)=O)cc1 (stereo not given)
IC50 [1]: 540 nM
Inhibition [2]: 74%

SMILES: CC(=O)N(O)Cc1ccc(OCc2ccccc2)cc1
IC50 [1]: 460 nM
Concentration (Rattus norvegicus): 2.1 µM

SMILES: CC(=O)N(O)C(C)c1ccc(/C=C/c2ccccc2)cc1 (stereo not given)
IC50 [1]: 290 nM

SMILES: CC(=O)N(O)C(C)c1ccc(OCc2ccccc2)cc1 (stereo in doubt; 5) [listing 1 of 2 here]
ED50 [3]: 8 mg/kg
ED50 [4]: 28 µM/kg

SMILES: CCCCOc1ccc(OCCN(O)C(C)=O)cc1
IC50 [1]: 750 nM
ED50 [3, 9]: 22 mg/kg
ED50 [4, 9]: 84 µmol/kg

SMILES: CC(=O)N(O)C(C)c1ccc(C(C)Oc2ccccc2)cc1 (stereo not given)
IC50 [1]: 460 nM
Inhibition [5]: 47%

SMILES: CC(=O)N(O)C(C)c1ccc(OCc2ccccc2)cc1 (stereo in doubt; 5) [listing 2 of 2 here]
Concentration (Rattus norvegicus): 70 µM

SMILES: CC(=O)N(O)C(C)c1ccccc1OCc1ccccc1 (stereo not given)
IC50 [1]: 760 nM
inhibition in vivo at 200 mg/kg [6]: < 40%

SMILES: CC(=O)N(O)C(C)c1ccc(SCc2ccccc2)cc1 (stereo not given)
IC50 [1]: 190 nM

SMILES: CCCCOc1cccc(C(C)N(O)C(C)=O)c1 (stereo not given)
IC50 [1]: 390 nM

SMILES: CC(=O)N(O)C(C)c1ccc(OC2c3ccccc3-c3ccccc32)cc1 (stereo not given)
IC50 [1]: 4900 nM
Inhibition [5]: <40%

SMILES: CCCCOc1ccc(CCC(C)N(O)C(C)=O)cc1 (stereo not given)
IC50 [1]: 360 nM
ED50 [3, 9]: 35 mg/kg
ED50 [4, 9]: 120 µmol/kg

SMILES: CC(=O)N(O)C(C)c1ccc(OCc2ccncc2)cc1 (stereo not given)
IC50 [1]: 2600 nM
ED50 [3, 9]: 9 mg/kg
ED50 [4, 9]: 32 µmol/kg
Concentration (Rattus norvegicus): 152 µM

SMILES: CCCCOc1ccc(CCN(O)C(C)=O)cc1
IC50 [1]: 380 nM
inhibition in vivo at 200 µmol/kg [7]: < 40%

SMILES: CC(=O)N(O)C(C)c1cccc(OCc2ccccc2)c1 (stereo not given)
IC50 [1]: 330 nM
ED50 [3, 9]: 19 mg/kg
ED50 [4, 9]: 68 µmol/kg

SMILES: CCCCOc1ccc(C(CC)N(O)C(C)=O)cc1 (stereo not given)
IC50 [1]: 740 nM
ED50 [3, 9]: 50 mg/kg
ED50 [4, 9]: 188 µmol/kg

SMILES: CCCCOc1ccc(C(C)(C)N(O)C(C)=O)cc1
IC50 [1]: 650 nM
inhibition in vivo at 200 µmol/kg [7]: < 40%

SMILES: CCCCOc1ccc(C(CCCC)N(O)C(C)=O)cc1 (stereo not given)
IC50 [1]: 570 nM
inhibition in vivo at 200 µmol/kg [7]: < 40%

SMILES: CC(=O)N(O)C(C)c1ccc(OCc2c(C)cc(C)cc2C)cc1 (stereo not given)
IC50 [1]: 620 nM
Inhibition [5]: <40%

SMILES: CCCCOc1ccc(CCCN(O)C(C)=O)cc1
IC50 [1]: 320 nM

SMILES: CCCCOc1ccc(CN(O)C(C)=O)cc1
IC50 [1]: 1100 nM

The next lines start with results.

IC50 [1]: 880 nM
SMILES: CCCCOc1ccc(C(C(C)C)N(O)C(C)=O)cc1 (stereo not given)
Concentration (Rattus norvegicus): < 2 µM

IC50 [1]: 500 nM
SMILES: CC(=O)N(O)C(C)c1ccc(OC(C)c2ccccc2)cc1 (stereo not given)
ED50 [3, 9]: 28 mg/kg
ED50 [4, 9]: 92 µmol/kg
Concentration (Rattus norvegicus): 106 µM

IC50 [1]: 410 nM
SMILES: CC(=O)N(O)C(C)c1ccc(OCCc2ccccc2)cc1 (stereo not given)
ED50 [3, 9]: 15 mg/kg
ED50 [4, 9]: 49 µmol/kg

IC50 [1]: 400 nM
SMILES: CC(=O)N(O)C(C)c1ccc(OCc2ccc3ccccc3n2)cc1 (stereo not given)
ED50 [3, 9]: 17 mg/kg
ED50 [4, 9]: 51 µmol/kg

IC50 [1]: 790 nM
SMILES: CCCCOc1ccc(C(C)N(O)C(C)=O)cc1 (stereo not given)
ED50 [3, 9]: 17 mg/kg
ED50 [4, 9]: 68 µmol/kg
Concentration (Rattus norvegicus): 65.7 µM

IC50 [1]: 1300 nM
SMILES: CCCCOc1ccc(C(C)N(O)C(=O)c2ccccc2)cc1 (stereo not given)
inhibition in vivo at 200 µmol/kg [7]: < 40%

IC50 [1]: 780 nM
SMILES: CC(=O)N(O)C(c1ccc(OCc2ccccc2)cc1)C(C)C (stereo not given)
inhibition in vivo at 200 µmol/kg [7]: < 40%

IC50 [1]: 610 nM
SMILES: CC(=O)N(O)C(C)c1ccc(OC(c2ccccc2)C(C)C)cc1 (stereo not given)
Inhibition [5]: <40%
Concentration (Rattus norvegicus): 10.7 µM

IC50 [1]: 690 nM
SMILES: CC(c1ccc(OCc2ccccc2)cc1)N(O)C(=O)c1ccccc1 (stereo not given)
inhibition in vivo at 200 µmol/kg [7]: < 40%
Concentration (Rattus norvegicus): < 2 µM

IC50 [1]: 470 nM
SMILES: CC(C)C(=O)N(O)C(C)c1ccc(OCc2ccccc2)cc1 (stereo not given)
inhibition in vivo at 200 µmol/kg [7]: < 40%

IC50 [1]: 1900 nM
SMILES: CCCCOc1ccc(C(C)N(O)C=O)cc1 (stereo not given)
inhibition in vivo at 200 µmol/kg [7]: < 40%

IC50 [1]: 370 nM
SMILES: CC(=O)N(O)C(C)c1ccc(Oc2ccccc2)cc1 (stereo not given)
ED50 [3, 9]: 12 mg/kg
ED50 [4, 9]: 47 µmol/kg
Concentration (Rattus norvegicus): 52 µM

IC50 [1]: 940 nM
SMILES: CC(c1ccc(OCc2ccccc2)cc1)N(O)C=O (stereo not given)
inhibition in vivo at 200 µmol/kg [8]: < 40%
Concentration (Rattus norvegicus): 2.3 µM

IC50 [1]: 370 nM
SMILES: CC(=O)N(O)C(C)c1ccc(OCc2ccccc2)cc1 (stereo in doubt; 7)

Reference: ChEMBL document CHEMBL1123979, “Structure-activity analysis of a class of orally active hydroxamic acid inhibitors of leukotriene biosynthesis” (J Med Chem, 1988)
